Results published in ChEMBL document CHEMBL4680111, “Target Validation and Identification of Novel Boronate Inhibitors of the Plasmodium falciparum Proteasome” (J Med Chem, 2018).
Activity calls are given as the source filed them. The rule behind the calls is not given here.

Legend:
[1] = target: T1, Proteasome component C5 (Homo sapiens) (UniProt P20618); test: Inhibition of human 20S constitutive proteasome beta 1 subunit assessed as inhibition of BMV037 probe labeling at 1 uM incubated for 1 hr by SDS-PAGE analysis
T1 sequence (whole entry): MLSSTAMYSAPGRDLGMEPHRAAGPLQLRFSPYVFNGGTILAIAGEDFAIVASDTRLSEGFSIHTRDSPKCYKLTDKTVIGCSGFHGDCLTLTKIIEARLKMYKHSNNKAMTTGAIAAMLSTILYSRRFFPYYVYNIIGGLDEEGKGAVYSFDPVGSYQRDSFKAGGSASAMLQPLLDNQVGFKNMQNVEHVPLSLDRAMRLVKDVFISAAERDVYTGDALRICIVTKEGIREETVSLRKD
In short: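 Purified human constitutive 20S (20 nM) was treated with compound at 37°C for 1 h, then labelled with 10 µM BMV037 at 37°C for 2 h. Samples were run on 10% Bis-Tris gel with MOPS buffer, and active subunits were detected by Cy5 fluorescence scan.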

[2] = Binding affinity to Plasmodium falciparum 20S proteasome beta 5 subunit assessed as equilibrium constant using fluorogenic peptide Ac-WLA-AMC as substrate in presence of PA28alpha by fluorescence based microplate reader assay
Plasmodium falciparum [3] = test: Binding affinity to Plasmodium falciparum 20S proteasome beta 2 subunit assessed as half-life using fluorogenic peptide Ac-WLR-AMC as substrate in presence of PA28alpha by fluorescence based microplate reader assay
[4] = Binding affinity to Plasmodium falciparum 20S proteasome beta 2 subunit assessed as equilibrium constant using fluorogenic peptide Ac-WLR-AMC as substrate in presence of PA28alpha by fluorescence based microplate reader assay
Plasmodium falciparum [5] = test: Inhibition of proteasome in Plasmodium falciparum trophozoite stage transfected with GFP-DD assessed as reduction in GFP-DD fusion protein degradation at 0.02 to 0.5 uM incubated for 3 hrs in absence of Shield-1 by Western blot analysis; conditions: dose 0.02-0.5 µM
In short: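 GFP-DD reporter parasites were held in Shield-1 for 24 h, washed out, then treated as trophozoites (5% hematocrit, 5% parasitemia) with compound for 3 h at 37°C. […] Representative of four independent experiments.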

Compound: Cc1ccc(S(=O)(=O)N[C@@H](CC(=O)NCC(C)(C)C)C(=O)N[C@@H](Cc2ccccc2)C(=O)N[C@@H](CC(C)C)B(O)O)cc1
- inhibition [1]: inactive

Compound: CC(C)C[C@H](NC(=O)[C@H](Cc1ccccc1)NC(=O)Cc1ccc(O)cc1)B(O)O
- Ki [2]: 4.3 nM
- T1/2 (Plasmodium falciparum [3]): 1.08 h
- Ki [4]: 6.4 nM
- inhibition (Plasmodium falciparum [5]): Active
